The text below walks through data of ChEMBL document CHEMBL1128219, “In vitro antimalarial activity of chalcones and their derivatives” (J Med Chem, 1995).

Structures are written as SMILES.

Data set [1] concerns Plasmodium falciparum. The data set can be described thus: In vitro antimalarial activity against chloroquine-resistant Plasmodium falciparum CDC/Indochina III W2. Type of data set: functional, organism-based. The essentials:
(§1)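 Compound DMSO solution diluted 400-fold in RPMI 1640 containing 25 mM Hepes, 32 mM NaHCO3 and 10% human plasma, then 2-fold serial dilutions over 11 concentrations. Parasites exposed 48 h at 37 °C under 5% O2/5% CO2/90% N2, then [3H]hypoxanthine added for a further 18 h. DNA harvested onto glass filters and counted by scintillation. IC50 from logistic dose-response fit.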

Data set [2] deals with Plasmodium falciparum. The data set can be described thus: In vitro antimalarial activity against chloroquine-sensitive Plasmodium falciparum D6 (CDC/Sierra Leone I). Type of data set: functional, organism-based. The essentials:
as §1

A short description of data set [3]: Ratio of IC50 of W2 strain to D6 strain. Type of data set: functional. The essentials:
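Resistance index is IC50 against chloroquine-resistant P. falciparum W2 (CDC/Indochina III) divided by IC50 against chloroquine-sensitive D6 (CDC/Sierra Leone I). Compounds dissolved in DMSO, diluted 400-fold into RPMI 1640 with 25 mM Hepes, 32 mM NaHCO3 and 10% human plasma, then 2-fold serially over 11 concentrations. Parasites were exposed for 48 h at 37 °C (5% O2, 5% CO2, 90% N2), then given [3H]hypoxanthine for 18 h. IC50 came from logistic fits.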

Data set [4] deals with Plasmodium falciparum. The data set can be described thus: In vitro antimalarial activity against chloroquine-resistant Plasmodium falciparum CDC/Indochina III W2; Not active. Type of data set: functional, organism-based. In short, it runs like this:
as §1

Data set [5] relates to Plasmodium falciparum. The data set can be described thus: In vitro antimalarial activity against chloroquine-sensitive Plasmodium falciparum CDC/Sierra Leone I D6; Not active. Type of data set: functional, organism-based. In short, it runs like this: as §1
Data set [6] concerns Plasmodium falciparum. The data set can be described thus: In vitro antimalarial activity against chloroquine-sensitive Plasmodium falciparum D6 (CDC/Sierra Leone I); Not active. It counts as functional, organism-based. The essentials:
as §1

Data set [7] is described as follows: Compound was evaluated for the pKa value in water at 20 degrees Centigrade. Type of data set: physicochemical.

Broadly, the IC50 is the concentration needed to halve the response being measured. In the case of `COc1ccc(OC)c(C(=O)/C=C\c2ccc(Cl)cc2Cl)c1`, the IC50 with Plasmodium falciparum [1] is 750 nM; with Plasmodium falciparum [2], 920 nM. In addition, the Resistance index in data set [3] was 0.8.

Turning to `COc1ccc(C(=O)/C=C\c2ccc(Cl)cc2Cl)c(OC)c1OC`, the IC50 turned out to be 360 nM with Plasmodium falciparum [1] and 430 nM in the data set on Plasmodium falciparum [2]. The Resistance index in data set [3] came out at 0.8.

For the compound `COc1ccc(C(=O)CCc2ccc(Cl)cc2Cl)c(OC)c1`, the IC50 result with Plasmodium falciparum [4] was “Not Active”; in the data set on Plasmodium falciparum [5] it was “Not Active”; in the data set with Plasmodium falciparum [1], greater than 15000 nM; in the data set with Plasmodium falciparum [2], greater than 15000 nM.

In the case of `COc1ccc(C(=O)/C=C/c2cccc(Cl)c2Cl)cc1OC`, the values for the IC50 with Plasmodium falciparum [1] and in the data set with Plasmodium falciparum [2] were 1140 nM and 1960 nM, respectively. In data set [3], the Resistance index was 0.6.

Regarding `O=C(/C=C\c1ccnc2ccccc12)c1ccc(Cl)c(Cl)c1`, the IC50 in the data set on Plasmodium falciparum [1] was 800 nM; in the data set on Plasmodium falciparum [2], 1690 nM. In addition, the Resistance index in data set [3] stood at 0.5.

Regarding `COc1ccc(C(=O)CCc2ccc(F)c(F)c2)c(OC)c1`, the half-maximal inhibitory concentration (IC50) result in the data set with Plasmodium falciparum [4] is “Not Active”; in the data set on Plasmodium falciparum [1], greater than 16000 nM; with Plasmodium falciparum [6], “Not Active”; in the data set with Plasmodium falciparum [2], greater than 16000 nM.

Regarding `COc1ccc(/C=C/C(=O)c2ccc(Cl)cc2Cl)c(OC)c1`, the IC50 in the data set on Plasmodium falciparum [1] was found to be 3800 nM; with Plasmodium falciparum [2], 3400 nM. Besides, the Resistance index in data set [3] amounted to 1.1.

On to `O=C(/C=C/c1cc2ccccc2nc1Cl)c1ccc(F)cc1F`, for which the IC50 in the data set on Plasmodium falciparum [1] was 1000 nM; with Plasmodium falciparum [2], 980 nM. For the same compound, the Resistance index in data set [3] was found to be 1.

In the case of `COc1ccc(C(=O)/C=C/c2cc3ccccc3nc2Cl)c(OC)c1`, the values for the IC50 in the data set with Plasmodium falciparum [1] and with Plasmodium falciparum [2] were 1000 nM and 1290 nM, respectively. Also, in data set [3], the Resistance index was determined as 0.8.

As for `COc1ccc(/C=C/C(=O)c2ccc(F)cc2F)c(OC)c1`, the values for the IC50 in the data set with Plasmodium falciparum [1] and in the data set with Plasmodium falciparum [2] were 11100 nM and 19100 nM, respectively. Moreover, the Resistance index in data set [3] amounted to 0.6.

Take `COc1ccc(C(=O)/C=C/c2ccc(C(F)(F)F)cc2)c(OC)c1`: the IC50 with Plasmodium falciparum [1] came out at 750 nM; in the data set on Plasmodium falciparum [2], 680 nM. For the same compound, the Resistance index in data set [3] came to 1.1.

For the compound `COc1ccc(/C=C(\C)C(=O)c2ccc(Cl)cc2Cl)c(OC)c1`, the IC50 entry in the data set with Plasmodium falciparum [4] is “Not Active”; in the data set with Plasmodium falciparum [1] it was greater than 14000 nM; with Plasmodium falciparum [6], “Not Active”; with Plasmodium falciparum [2], greater than 14000 nM.

Consider `O=C(/C=C/c1cc2ccccc2nc1Cl)c1cccnc1`, for which the IC50 in the data set with Plasmodium falciparum [1] was 710 nM; with Plasmodium falciparum [2], 2530 nM. Moreover, the Resistance index in data set [3] turned out to be 0.3.

On to `COc1ccc(C(=O)/C=C/c2cc3ccccc3nc2Cl)cc1OC`, for which the IC50 with Plasmodium falciparum [1] turned out to be 510 nM; with Plasmodium falciparum [2], 720 nM. The Resistance index in data set [3] was 0.7.

In the case of `COc1cccc(OC)c1C(=O)/C=C\c1ccc(Cl)cc1`, the IC50 in the data set on Plasmodium falciparum [1] stood at 770 nM; in the data set on Plasmodium falciparum [2], 1240 nM. For the same compound, the Resistance index in data set [3] worked out at 0.6.

As to `O=C(/C=C/c1ccc(Cl)cc1Cl)c1ccc(-n2ccnc2)cc1`, the IC50 in the data set on Plasmodium falciparum [1] turned out to be 1180 nM; with Plasmodium falciparum [2] it was 900 nM. Moreover, the Resistance index in data set [3] worked out at 1.3.

With `COc1ccc(C(=O)/C=C/c2ccc(F)c(F)c2)c(OC)c1`, the concentration for half-maximal inhibition (IC50) was 2090 nM in the data set with Plasmodium falciparum [1] and 2100 nM in the data set on Plasmodium falciparum [2]. Also, the Resistance index in data set [3] is 1.

With `COc1ccc(C(=O)/C=C/c2ccc(F)cc2F)c(OC)c1`, the IC50 turned out to be 1900 nM in the data set with Plasmodium falciparum [1] and 1950 nM in the data set on Plasmodium falciparum [2]. For the same compound, the Resistance index in data set [3] stood at 1.

Take `COc1ccc(C(=O)/C=C/c2ccc(Cl)cc2Cl)c(OC)c1`: the IC50 in the data set on Plasmodium falciparum [1] came out at 900 nM; in the data set with Plasmodium falciparum [2], 770 nM. The Resistance index in data set [3] came out at 1.2.

Turning to `COc1ccc(C(=O)/C=C/c2cccc(Cl)c2Cl)c(OC)c1`, the results for the IC50 with Plasmodium falciparum [1] and in the data set with Plasmodium falciparum [2] were 1380 nM and 1290 nM, respectively. Besides, in data set [3], the Resistance index was found to be 1.1.

What is called pKa is the pH at which an ionisable group is half protonated. High values mean a group that holds its proton tightly, low ones a group that gives up its proton readily. For `c1ccc2cnccc2c1` [ISOQUINOLINE], the pKa in data set [7] came to 5.4.

Turning to `COc1ccc(OC)c(C(=O)/C=C/c2cccc(Cl)c2Cl)c1`, the IC50 in the data set with Plasmodium falciparum [1] stood at 920 nM; in the data set on Plasmodium falciparum [2], 1100 nM. Further, in data set [3], the Resistance index amounted to 0.8.

Consider `O=C(/C=C\c1ccnc2ccccc12)c1cc(Cl)ccc1Cl`, for which the figures for the half-maximal inhibitory concentration (IC50) in the data set with Plasmodium falciparum [1] and in the data set with Plasmodium falciparum [2] were 230 nM and 190 nM, respectively. In addition, the Resistance index in data set [3] was 1.2.

With `COc1ccc(C(=O)/C(C)=C/c2ccc(Cl)cc2Cl)c(OC)c1`, the figures for the IC50 with Plasmodium falciparum [1] and in the data set with Plasmodium falciparum [2] were 2460 nM and 6260 nM, respectively. The Resistance index in data set [3] turned out to be 0.4.
